This note sets out measurements from ChEMBL document CHEMBL1152730, “Non-peptidic substrate-mimetic inhibitors of Akt as potential anti-cancer agents” (Bioorg Med Chem, 2009).

Numbered stars: 1 amine (or outer) side, 2 acyl side, 3 side chain; on linkers, the order of the positions; unused ones are H or OH. Square brackets hold non-standard residues; d marks the D form. Peptide text beside a SMILES is read from it. * marks the point of attachment. X2 = O=C(c1ccc(N[*:1])cc1-c1cccc2ccccc12)[*:2]; X1 = O=C(c1ccc(N[*:1])c(-c2ccccc2)c1)[*:2]; X3 = O=C(c1ccc(N[*:1])cc1-c1ccccc1)[*:2]; X4 = Cc1cc(C(=O)[*:2])ccc1N[*:1]; NHBn = c1ccc(CN*)cc1

RAC-alpha serine/threonine-protein kinase, sequence (P31749 whole entry): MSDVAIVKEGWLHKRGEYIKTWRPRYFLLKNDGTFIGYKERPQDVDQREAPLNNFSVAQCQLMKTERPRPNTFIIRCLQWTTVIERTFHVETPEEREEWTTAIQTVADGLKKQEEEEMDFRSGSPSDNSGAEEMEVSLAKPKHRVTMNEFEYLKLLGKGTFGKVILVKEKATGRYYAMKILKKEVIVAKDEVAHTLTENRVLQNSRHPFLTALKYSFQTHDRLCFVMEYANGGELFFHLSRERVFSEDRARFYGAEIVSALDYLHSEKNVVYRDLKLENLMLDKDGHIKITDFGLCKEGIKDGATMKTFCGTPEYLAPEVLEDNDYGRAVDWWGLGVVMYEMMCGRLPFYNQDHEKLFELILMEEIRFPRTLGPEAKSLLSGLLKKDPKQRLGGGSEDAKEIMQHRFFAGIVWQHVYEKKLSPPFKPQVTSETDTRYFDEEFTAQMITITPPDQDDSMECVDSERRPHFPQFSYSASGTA

This assay concerns the target RAC-alpha serine/threonine-protein kinase (Homo sapiens, UniProt P31749). Nature of the assay: Inhibition of Akt1 by fluorescence polarization assay. The procedure, abridged:
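Substrate 100 nM 5FAM-labelled GSK3-derived peptide, ATP 5 μM, inhibitor added from DMSO stock. Incubated 1 h at room temperature, then quenched with IMAP binding solution. Phosphorylation read by fluorescence polarization; IC50 determined.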
(In fluorescence polarisation assays a small probe gives low polarisation when free and higher when bound to something large.)
As a reminder, the IC50 is the concentration that gives 50% inhibition. Turning to `N=C(N)NCCNc1ccc(C(=O)Nc2ccc(N(Cc3ccccc3)Cc3ccccc3)cc2)cc1-c1ccc(-c2ccccc2)cc1`, the IC50 stood at 83 µM. In turn, `CC(C)c1ccc(CN(Cc2ccc(C(C)C)cc2)c2ccc(NC(=O)c3ccc(NC(=O)CNC(=N)N)c(-c4ccc5ccccc5c4)c3)cc2)cc1` returned a concentration for half-maximal inhibition (IC50) of 17 µM. Next, `N=C(N)NCCNc1ccc(C(=O)Nc2ccc(N(Cc3ccccc3)Cc3ccccc3)cc2)cc1-c1ccc2ccccc2c1`: 44 µM. `CC(=O)Nc1ccc(-c2cc(C(=O)Nc3ccc(N(Cc4ccccc4)Cc4ccccc4)cc3)ccc2NCCNC(=N)N)cc1` came in with an IC50 of 253 µM. For `CC(=O)N[C@@H](CCCNC(=N)N)C(=O)Nc1ccc(C(=O)Nc2ccc3c(=O)n(Cc4ccccc4)c(=O)n(Cc4ccccc4)c3c2)cc1` the value was 112 µM.

In turn, `NC(N)=NCC(=O)Nc1ccc(-c2cc3cc(N(Cc4ccccc4)Cc4ccccc4)ccc3[nH]2)cc1` yielded an IC50 of 126 µM. For the molecule `N=C(N)NCCNc1ccc(C(=O)Nc2ccc(N(Cc3cccc4ccccc34)Cc3cccc4ccccc34)cc2)cc1-c1ccccc1`, the IC50 is 43 µM. As to `CC(=O)N[C@@H](CCCNC(=N)N)C(=O)Nc1ccc(C(=O)Nc2ccc3c(c2)c(=O)n(Cc2ccccc2)c(=O)n3Cc2ccccc2)cc1`, the IC50 was determined as 232 µM.

For the molecule `N=C(N)NCCNc1ccc(C(=O)Nc2ccc(N(Cc3ccc(F)cc3)Cc3ccc(F)cc3)cc2)cc1-c1ccccc1`, the half-inhibitory concentration (IC50) came to 55 µM.

The molecule `N=C(N)NCCNc1ccc(C(=O)Nc2ccc(N(Cc3ccc(-c4ccccc4)cc3)Cc3ccc(-c4ccccc4)cc3)cc2)cc1-c1ccccc1` had a concentration for half-maximal inhibition (IC50) of 84 µM. `CC(C)c1ccc(CN(Cc2ccc(C(C)C)cc2)c2ccc(NC(=O)c3ccc(NCCNC(=N)N)c(-c4ccc5ccccc5c4)c3)cc2)cc1` registered a 50% inhibitory concentration (IC50) of 38 µM.

On to `CC(C)c1ccc(CN(Cc2ccc(C(C)C)cc2)c2ccc(NC(=O)c3ccc(NCCNC(=N)N)c(-c4ccccc4)c3)cc2)cc1`, for which 28 µM corresponded to half-maximal inhibition (IC50).

In the case of `CC(=O)NCC(=O)N[C@@H](CCCNC(=N)N)C(=O)N1CCC[C@H]1C(=O)N[C@@H](CCCNC(=N)N)C(=O)Nc1ccc(C(=O)N[C@H](C(=O)N[C@@H](Cc2ccccc2)C(=O)NCc2ccccc2)C(C)C)c(-c2cccc3ccccc23)c1` (Ac-GRPR[X2]VF-NHBn), the IC50 stood at 78 µM. The molecule `N=C(N)NCCNc1ccc(C(=O)Nc2ccc(N(Cc3ccccc3)Cc3ccccc3)cc2)cc1` had an IC50 of 96 µM.

For the molecule `CC(C)c1ccc(-c2cc(C(=O)Nc3ccc(N(Cc4ccccc4)Cc4ccccc4)cc3)ccc2NCCNC(=N)N)cc1`, the half-maximal inhibitory concentration (IC50) was 52 µM. On to `CC(=O)NCC(=O)N[C@@H](CCCNC(=N)N)C(=O)N1CCC[C@H]1C(=O)N[C@@H](CCCNC(=N)N)C(=O)Nc1ccc(C(=O)N[C@H](C(=O)N[C@@H](Cc2ccccc2)C(=O)NCc2ccccc2)C(C)C)c(-c2ccccc2)c1` (Ac-GRPR[X3]VF-NHBn), for which the IC50 amounted to 16 µM. Next, `Cc1ccc(CN(Cc2ccc(C)cc2)c2ccc(NC(=O)c3ccc(NCCNC(=N)N)c(-c4ccccc4)c3)cc2)cc1`: 215 µM; `N#Cc1ccc(-c2cc(C(=O)Nc3ccc(N(Cc4ccccc4)Cc4ccccc4)cc3)ccc2NCCNC(=N)N)cc1`: 78 µM. Consider `COC(=O)c1ccc(-c2cc(C(=O)Nc3ccc(N(Cc4ccccc4)Cc4ccccc4)cc3)ccc2NCCNC(=N)N)cc1`, for which 158 µM corresponded to half-maximal inhibition (IC50). Molecule `Cc1cccc(CN(Cc2cccc(C)c2)c2ccc(NC(=O)c3ccc(NCCNC(=N)N)c(-c4ccccc4)c3)cc2)c1` gave a 50% inhibitory concentration (IC50) of 152 µM. In turn, `CC(=O)NCC(=O)N[C@@H](CCCNC(=N)N)C(=O)N1CCC[C@H]1C(=O)N[C@@H](CCCNC(=N)N)C(=O)Nc1ccc(C(=O)N[C@H](C(=O)N[C@@H](Cc2ccccc2)C(=O)NCc2ccccc2)C(C)C)cc1-c1ccccc1` (Ac-GRPR[X1]VF-NHBn) had an IC50 greater than 500 µM. `N=C(N)NCCNc1ccc(C(=O)Nc2ccc(N(Cc3ccccc3)Cc3ccccc3)cc2)cc1-c1ccccc1` registered an IC50 of 84 µM. Next, `CC(=O)N[C@@H](CCCNC(=N)N)C(=O)Nc1ccc(C(=O)N[C@H](C(=O)N[C@@H](Cc2ccccc2)C(=O)NCc2ccccc2)C(C)C)c(-c2ccccc2)c1`: 173 µM; `CC(=O)NCC(=O)N[C@@H](CCCNC(=N)N)C(=O)N1CCC[C@H]1C(=O)N[C@@H](CCCNC(=N)N)C(=O)Nc1ccc(C(=O)N[C@H](C(=O)N[C@@H](Cc2ccccc2)C(=O)NCc2ccccc2)C(C)C)cc1C` (Ac-GRPR[X4]VF-NHBn): 50 µM; `N#Cc1ccc(CN(Cc2ccc(C#N)cc2)c2ccc(NC(=O)c3ccc(NCCNC(=N)N)c(-c4ccc5ccccc5c4)c3)cc2)cc1`: 17 µM.

`N#Cc1ccc(CN(Cc2ccc(C#N)cc2)c2ccc3[nH]c(-c4ccc(NC(=O)CN=C(N)N)cc4)cc3c2)cc1` showed an IC50 of 32 µM. As to `CC(=O)N[C@@H](CCCNC(=N)N)C(=O)Nc1ccc(C(=O)N[C@H](C(=O)N[C@@H](Cc2ccccc2)C(=O)NCc2ccccc2)C(C)C)cc1-c1ccccc1`, the 50% inhibitory concentration (IC50) came out at 288 µM. `N#Cc1ccc(CN(Cc2ccc(C#N)cc2)c2ccc(NC(=O)c3ccc(NC(=O)CNC(=N)N)c(-c4ccc5ccccc5c4)c3)cc2)cc1` returned an IC50 of 12 µM.

`N#Cc1ccc(CN(Cc2ccc(C#N)cc2)c2ccc(NC(=O)c3ccc(NCCNC(=N)N)c(-c4ccccc4)c3)cc2)cc1` displayed an IC50 of 19 µM. `N=C(N)NCCNc1ccc(C(=O)Nc2ccc(N(Cc3ccc4ccccc4c3)Cc3ccc4ccccc4c3)cc2)cc1-c1ccccc1` returned an IC50 of 23 µM.
